Common to all, as to assay type: functional
For one assay, the system named is Jurkat. The assay can be described thus: Antiproliferative activity against human Jurkat cells at 100 uM after 72 hrs by WST1 assay. An outline of the steps: (§1)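 Cells were exposed to compound for 72 h at 37 °C in RPMI 1640 with 10% FCS. Densities (cells/mL) were CEM 0.2×10^6, Jurkat 0.6×10^6, Raji 0.4×10^6, MCF-7 and Caco-2 0.2×10^6. WST-1 was then added for 4 h and absorbance read at 492 nm. Living cells are given as % of untreated-control OD (100 = no activity), with 0.1% DMSO vehicle controls and etoposide as positive control.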
On the technique in general: Tetrazolium assays rely on reduction of a dye to a coloured formazan, in cell work by metabolically active cells.

The test system of the next assay is Caco-2. The assay can be described thus: Antiproliferative activity against human Caco-2 cells at 100 uM after 72 hrs by WST1 assay. An outline of the steps: as §1
For a further assay, the system named is Raji. The assay can be described thus: Antiproliferative activity against human Raji cells at 100 uM after 72 hrs by WST1 assay. An outline of the steps:
as §1

The next assay deals with MCF7. Description: Antiproliferative activity against human MCF7 cells at 100 uM after 72 hrs by WST1 assay. In outline:
as §1

A further assay has as its system CCRF-CEM. Description: Antiproliferative activity against human CEM cells after at 100 uM 72 hrs by WST1 assay. An outline of the steps: as §1

Results on 26 molecules are retold here after ChEMBL document CHEMBL1165902, “Synthesis and antiproliferative activity of oxazinocarbazole and N,N-bis(carbazolylmethyl)amine derivatives” (Eur J Med Chem, 2010).

As for `CCn1c2ccccc2c2c(O)c(CN(Cc3ccccn3)Cc3ccc4c(c3O)c3ccccc3n4CC)ccc21`, the Activity turned out to be 97.5% in the assay on Jurkat; 35.5% in the assay with Caco-2; 100% with Raji; 89% with MCF7; 53% in the assay on CCRF-CEM.
On to `C=CCn1c2ccccc2c2c(O)c(CN(Cc3ccccn3)Cc3ccc4c(c3O)c3ccccc3n4CC=C)ccc21`, for which the Activity with Jurkat is 92%; with Caco-2, 94%; with Raji it was 95.5%; in the assay on MCF7 it was 94.5%; in the assay with CCRF-CEM, 78.5%.
On the same counts, the results for `Cn1c2ccccc2c2c3c(ccc21)CN(c1ccccc1)CO3` are 74.5%, 100%, 77%, 100% and 25%.
On the same counts, the results for `C=CCn1c2ccccc2c2c3c(ccc21)CN(c1ccccc1)CO3` are 13.5%, 54.5%, 49.5%, 83% and 17%.
Take `CC(C)=CCn1c2ccccc2c2c(O)c(CN(Cc3ccccn3)Cc3ccc4c(c3O)c3ccccc3n4CC=C(C)C)ccc21`: the Activity in the assay on Jurkat, in the assay with Caco-2, in the assay on Raji, in the assay with MCF7 and in the assay on CCRF-CEM was 100% throughout.
As to `Cn1c2ccccc2c2c(O)c(CN(Cc3ccccn3)Cc3ccc4c(c3O)c3ccccc3n4C)ccc21`, the Activity with Jurkat is recorded as 72%; in the assay on Caco-2, 54%; in the assay on Raji, 100%; in the assay with MCF7, 98.5%; with CCRF-CEM it was 87.5%.
On the same counts, the results for `Cn1c2ccccc2c2c3c(ccc21)CN(Cc1ccccc1)CO3` are 87%, 100%, 80%, 87% and 10%.
Regarding `C=CCN1COc2ccc3c4ccccc4n(C)c3c2C1`, the Activity with Jurkat is recorded as 2%; with Caco-2, 5%; in the assay on Raji it was 60.5%; in the assay on MCF7, 62%; in the assay with CCRF-CEM, 1.5%.
On the same counts, the results for `CCn1c2ccccc2c2c3c(ccc21)CN(c1ccccc1)CO3` are 55%, 100%, 84%, 100% and 58.5%.
On the same counts, the results for `CCn1c2ccccc2c2c3c(ccc21)CN(Cc1ccccn1)CO3` are 82%, 16%, 100%, 52% and 23%.
On the same counts, the results for `Cn1c2ccccc2c2cc(CN(Cc3ccccn3)Cc3cc4c5ccccc5n(C)c4cc3O)c(O)cc21` are 8.5%, 10.5%, 70%, 24.5% and 9%.
`CCn1c2ccccc2c2c3c(ccc21)CN(Cc1ccccc1)CO3`: the Activity in the assay on Caco-2 was 46%; in the assay with MCF7 it was 64%; in the assay with CCRF-CEM it was 31.5%.
Take `CCn1c2ccccc2c2c3c(ccc21)CN(Cc1ccc(C)cc1)CO3`: the Activity in the assay with Jurkat was 49.5%; with Caco-2, 93%; with Raji, 31.5%; in the assay with MCF7, 85.5%; with CCRF-CEM, 15%.
Regarding `Cn1c2ccccc2c2cc3c(cc21)OCN(Cc1ccccc1)C3`, the Activity stood at 1% with Jurkat; 1.5% in the assay with Caco-2; 11% with Raji; 3% in the assay on MCF7; 0.5% in the assay with CCRF-CEM.
On the same counts, the results for `C=CCN1COc2c(ccc3c2c2ccccc2n3CC=C)C1` are 2.5%, 12%, 19.5%, 43% and 2%.
`Cc1ccc(CN2COc3c(ccc4c3c3ccccc3n4C)C2)cc1`: the values for the Activity in the assay with MCF7 and in the assay on CCRF-CEM were 42.5% and 55.5%, respectively.
As to `CC(c1ccccc1)N1COc2c(ccc3c2c2ccccc2n3C)C1` (stereo not drawn), the Activity in the assay with Jurkat amounted to 80.5%; in the assay on Caco-2 it was 100%; in the assay on Raji, 84%; with MCF7 it was 100%; in the assay on CCRF-CEM, 40%.
As to `C=CCn1c2ccccc2c2c3c(ccc21)CN(Cc1ccccc1)CO3`, the Activity was 67% with Jurkat; 56.5% in the assay with Caco-2; 100% with Raji; 55.5% with MCF7; 5.5% in the assay with CCRF-CEM.
On the same counts, the results for `C=CCn1c2ccccc2c2c3c(ccc21)CN(Cc1ccc(C)cc1)CO3` are 3.5%, 54.5%, 9.5%, 66% and 9%.
As to `C=CCn1c2ccccc2c2c3c(ccc21)CN(Cc1ccccn1)CO3`, the Activity in the assay with Jurkat is given as 12.5%; in the assay on Caco-2 it was 55.5%; in the assay on Raji it was 31.5%; in the assay on MCF7, 47.5%; in the assay on CCRF-CEM, 14.5%.
On the same counts, the results for `Cc1ccc(CN2COc3ccc4c5ccccc5n(C)c4c3C2)cc1` are 1.5%, 3%, 12%, 1.5% and 1%.
Turning to `CC(C)=CCn1c2ccccc2c2c3c(ccc21)CN(Cc1ccc(C)cc1)CO3`, the Activity in the assay on Jurkat is 13.5%; with Caco-2, 48.5%; with Raji it was 11%; with MCF7, 41.5%; in the assay with CCRF-CEM, 11.5%.
For `CC(c1ccccc1)N1COc2ccc3c4ccccc4n(C)c3c2C1` (stereo not drawn), the Activity in the assay on Jurkat turned out to be 0.5%; with Caco-2, 5%; in the assay with Raji, 19.5%; in the assay with MCF7, 0%; in the assay on CCRF-CEM it was 0.5%.
Regarding `Cn1c2ccccc2c2cc3c(cc21)OCN(Cc1nc2ccccc2s1)C3`, the Activity in the assay on Jurkat came out at 17%; in the assay with Caco-2, 51%; with Raji it was 78%; with MCF7 it was 79%; with CCRF-CEM, 34%.
Regarding `CCn1c2ccccc2c2c3c(ccc21)CN(C(C)c1ccccc1)CO3` (stereo not drawn), the Activity came to 59% in the assay on Caco-2, 86.5% with MCF7 and 21% with CCRF-CEM.
Regarding `CC(C)=CCn1c2ccccc2c2c3c(ccc21)CN(c1ccccc1)CO3`, the Activity in the assay on Jurkat stood at 7.5%; in the assay with Caco-2, 60%; with Raji, 17%; in the assay on MCF7 it was 49%; in the assay on CCRF-CEM, 10.5%.
